This excerpt belongs to a sample that is enriched for hits.
E coli WT exp: blocks growth of wild type E. coli BW25113; OD600 absorbance; growth inhibition, % at 100 µM; hit rate 0.15% among 98,000;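 active = growth inhibition above about 50% at one test dose, limit read from the data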;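 also: growth measured after 20 h incubation at 37 °C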
Ecoli tolC: blocks growth of E. coli BW25113 tolC mutant | AID 573 | OD615 | hit rate 2.2% among 65,000 | growth inhibition, % at 10 µM (by protocol);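 active = growth inhibition at or above a cutoff equal to the mean over every tested compound plus 3 SD, cut at about 60% in these data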;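 also: growth measured after 20 h incubation at 37 °C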
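Material: E. coli BW25113 ΔtolC::kan, tolC deletion mutant strain. Measure: percent growth inhibition. Schedule: 37 °C, 20 h exposure. Doses: single-point testing at 10 µM. Signal: A615 absorbance measurement. Buffer or medium: kanamycin-containing LB broth (50 µg/mL).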
AP complement: alternative pathway complement inhibition, orthogonal assay. Human serum alternative complement pathway, LPS-coated ELISA, C3 deposition; tested in compound mixtures. inhibition, % at 5 µM. hit rate 0.08% among 62,000. AID 1235;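 active = inhibition above 30% in each of the two pooled mixtures holding the compound, so the lower value exceeds 30%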;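 also: 0% = serum in Mg-EGTA without compound and 100% = EDTA serum blank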
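Test system: human serum complement alternative pathway, C3 deposition onto LPS / Medium: Mg2+-EGTA GVB++ buffer containing human serum at 1:15 dilution / Probe or stimulus: Plate-bound LPS / Times: 1 h at 37 °C / Signal: ELISA with HRP anti-human C3 antibody, TMB substrate, absorbance 450 nm / Measure: percent inhibition / Repeats: two pool placements per compound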
HePTP inhibitor: human HePTP phosphatase inhibition; recombinant HePTP phosphatase activity, OD absorbance; hit rate 0.64% among 110,000; P35236; inhibition, % at 20 µM; in the data active = inhibition above about 50%; inconclusive = no clear call, values can overlap the other calls;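 also: plate controls were vehicle for no effect and reference inhibitor for full effect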
Target sequence (P35236 whole entry, looked up): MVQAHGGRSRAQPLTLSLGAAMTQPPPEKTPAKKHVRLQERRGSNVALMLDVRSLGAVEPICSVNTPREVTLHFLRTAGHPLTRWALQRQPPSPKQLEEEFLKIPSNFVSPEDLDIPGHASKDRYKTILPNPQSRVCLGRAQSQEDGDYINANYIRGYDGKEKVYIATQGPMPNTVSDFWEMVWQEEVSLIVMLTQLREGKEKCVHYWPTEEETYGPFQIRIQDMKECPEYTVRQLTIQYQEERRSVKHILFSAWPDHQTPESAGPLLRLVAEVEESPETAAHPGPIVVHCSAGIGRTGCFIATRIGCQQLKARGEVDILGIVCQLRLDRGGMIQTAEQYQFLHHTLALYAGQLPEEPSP
MMP-13 inhibitor: blocks human MMP13 activity; P45452; hit rate 0.07% among 65,000; MMP-13 fTHP FRET cleavage, Mca fluorescence; inhibition, % at 4 µM;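 active = inhibition above the mean of compound-free control plate wells plus 3 SD, cut at about 14% in these data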;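 also: 0% = DMSO wells and 100% = wells with reference MMP-13 inhibitor after basal subtraction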
Ec RNAP inh: inhibitors of Escherichia coli RNA polymerase; AID 559; hit rate 0.2% among 62,000; inhibition, %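 (tested at 10 µM)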; E. coli RNA polymerase, fluorescence transcription assay; P0A8V2; in the data active = inhibition above about 20%;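 also: 0% = enzyme without compound and 100% = no enzyme blank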
Numbers without * were called inactive; i = inactive; ? = inconclusive; nt = no result given.

SMILES | E coli WT exp | Ecoli tolC | AP complement | HePTP inhibitor | MMP-13 inhibitor | Ec RNAP inh
CCCCN1C(=O)NC(=O)C2(Cc3c(nc4c(C)cccn4c3=O)N3CCc4ccccc4C32)C1=O (configuration not stated) | -7 | 98* | 16 | -5 | 2 | 4
O=C(CF)NC(=C(Cl)Cl)P(=O)(c1ccccc1)c1ccccc1 | nt | nt | nt | 103* | nt | nt
CC(C)(C)c1ccc(N2C(=O)CC(=O)NC2=O)cc1 | nt | nt | nt | -7 | nt | nt
CC1(C)C(=O)N(c2ccccc2)C(=O)N(c2ccccc2)C1=O | nt | nt | nt | 10 | nt | nt
Cc1ccc(-n2c(SCCN3CCOCC3)nc3ccccc3c2=O)cc1 | nt | nt | nt | 11 | nt | nt
Cc1cccc(N2C(=O)NC(=O)C(=Cc3ccco3)C2=O)c1 | nt | nt | nt | 16 | nt | nt
CCCCn1c(=O)c(C(=O)Nc2ccccc2S(N)(=O)=O)c(O)c2ccccc21 | -4 | 98* | -8 | 3 | -3 | 5
O=c1c2ccccc2[se]n1-c1ccccc1 | nt | 20 | -2 | -10 | 3 | 37*
Cc1nn(-c2ccccc2)c(Cl)c1C1C(C#N)=C(N)Oc2c1c(=O)oc1ccccc21 (configuration not stated) | -19 | 68* | 11 | -8 | 4 | 6
CCn1nc(-c2ccccc2)nc2c(=O)n(C)c(=O)nc1-2 | 24 | 100* | 6 | ? | 4 | 1
N/C(=N\[N+](=O)[O-])N/N=C\c1ccc(-c2cccc([N+](=O)[O-])c2)o1 | nt | nt | nt | 40 | nt | nt
Cc1ccc(C2C(S(C)(=O)=O)=C(O)C(=O)N2c2ccccc2)cc1 (configuration not stated) (tested in a mixture with another compound) | 4 | 75* | 10 | 1 | -2 | 7
CCC(=Nc1ccc(OC)cc1OC)c1c(O)n(C2CCCCC2)c(=O)[nH]c1=O | 0 | 77* | 9 | 9 | 1 | 7
CCOC(=O)c1c(/N=C/c2c(O)n(-c3ccccc3F)c(=S)[nH]c2=O)sc2c1CCCC2 | -6 | nt | nt | nt | nt | nt
COc1ccc(CN2CCN(Cc3cccc(C)c3)CC2)cc1Br | nt | nt | nt | 6 | nt | nt
COc1ccc(-n2c(-c3cccnc3)nc3ccccc3c2=O)cc1 | nt | nt | nt | 4 | nt | nt
CCN1CCN(c2ccc(C(F)(F)F)cn2)CC1 | nt | nt | nt | 4 | nt | nt
O=Cc1cn(Cc2ccccc2Cl)c2ccccc12 | nt | nt | nt | -4 | nt | nt
CCOc1ccc(N2C(=O)/C(=C/c3ccc(Br)o3)C(=O)NC2=S)cc1 | nt | nt | nt | 101* | nt | nt
CC(C)(C)n1c(O)c(C=Nc2ccc3c(c2)CCC3)c(=O)[nH]c1=O | -2 | 82* | 14 | 6 | 1 | 6
COc1ccccc1-n1c(/C=C/c2ccc(O)c(O)c2)nc2ccccc2c1=O | nt | nt | nt | -1 | nt | nt
CN1/C(=C\C=C\C2=[N+](C)c3ccc4ccccc4c3C2(C)C)C(C)(C)c2ccccc21 | 84* | nt | nt | nt | nt | nt
CCCCCCCSc1cc(OC)c(CCN(C)C)cc1OC | 67* | nt | nt | nt | nt | nt
Cc1cc([N+](=O)[O-])ccc1-c1ccc(/C=C2/C(=O)NC(=O)N(C)C2=O)o1 | nt | nt | nt | 19 | nt | nt
O=C1NC(=O)N(c2cccc(Br)c2)C(=O)/C1=C/c1ccco1 | nt | nt | nt | 102* | nt | nt
SMILES | E coli WT exp | Ecoli tolC | AP complement | HePTP inhibitor | MMP-13 inhibitor | Ec RNAP inh
CCCCN1C(=O)NC(=O)C2(Cc3c(nc4ccccn4c3=O)N3CCc4ccccc4C32)C1=O (configuration not stated) | 8 | 43 | -11 | -9 | -2 | -1
COc1ccccc1CNCCc1ccc(Cl)cc1 | nt | nt | nt | 2 | nt | nt
CCCC(=O)c1ccc(N2CCNCC2)c(F)c1 | nt | nt | nt | 2 | nt | nt
CN1C(=O)NC(=O)/C(=C/c2ccc(-c3ccc([N+](=O)[O-])cc3)o2)C1=O | nt | nt | nt | -4 | nt | nt
O=C1NC(=O)C(CCc2ccncc2)(c2ccccc2)C(=O)N1 | 1 | -19 | -2 | -8 | 37* | 7
CN1C(=O)NC(=O)/C(=C/c2ccc(Br)o2)C1=O | nt | nt | nt | 76* | nt | nt
O=c1[nH]c(=S)n(-c2ccccc2F)c(O)c1C=C1C=CC=N1 | nt | nt | nt | 103* | nt | nt
ClCCNc1nc2ccc(Cl)cc2[nH]1 | 54* | nt | nt | nt | nt | nt
COc1cc(C=C2C(=O)NC(=S)NC2=O)cc(Br)c1OCc1c(C)no[n+]1[O-] | nt | nt | nt | -1 | nt | nt
N#CC1=C(N)Oc2c(c(=O)oc3ccccc23)C1c1ccccc1 (configuration not stated) | nt | nt | nt | -15 | nt | nt
Clc1ccc(COC(Cn2ccnc2)c2ccc(Cl)cc2Cl)cc1 (configuration not stated) | nt | 100* | 18 | 13 | -2 | 7
O=c1[nH]c(=O)n(CCC2=CCCCC2)c(O)c1C=Nc1cccc(F)c1 | -2 | nt | nt | nt | nt | nt
CCOC(C(=O)OCC(O)CN(CC)CC)(c1ccccc1)c1ccccc1 (configuration not stated) | 4 | 12 | -7 | 5 | -1 | 22*
CCOC(=O)c1c(-c2ccc(OC)cc2)oc2ccc(OC(=O)N(C)C)cc12 | -12 | 68* | 1 | 5 | i | -6
O=C(CN1CCOCC1)Nc1ccc(Br)cc1C(=O)c1ccccc1Cl | nt | nt | nt | -4 | nt | nt
C1=C(CCNCc2ccccc2)CCCC1 | 94* | nt | nt | nt | nt | nt
Clc1ccc(CSC(Cn2ccnc2)c2ccc(Cl)cc2Cl)cc1 (configuration not stated) | nt | 10 | 13 | 10 | 1 | 12

Assay outcomes (PubChem BioAssay)
